Experimental findings from ChEMBL document CHEMBL1156410, “Design and synthesis of a combinatorial chemistry library of 7-acyl, 10-acyl, and 7,10-diacyl analogues of paclitaxel (taxol) using solid phase synthesis” (J Nat Prod, 2002) are described below.

Structures are written as SMILES. Values after ≈ are worked out from the molar mass of the structure shown.

Assay [1] in a line: Induction of tubulin polymerization at 0.1 uM by DAPI fluorescence method relative to control. A digest of the protocol:
(§1)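 Microplate assay in PMEG buffer (100 mM PIPES, 1 mM MgSO₄, 2 mM EGTA, 0.1 mM GTP, pH 6.9) containing ligand; DAPI final 10 µM, tubulin final 5 µM. Fluorescence followed at 37 °C, excitation 360/40 nm, emission 460/40 nm. Change in fluorescence normalized to the curve of 10 µM paclitaxel standard. Samples in duplicate, triplicate or quadruplicate; concentrations over 2 orders of magnitude tested.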

A short description of assay [2]: Induction of tubulin polymerization at 1 uM by DAPI fluorescence method relative to control. A digest of the protocol:
as §1

Assay [3] in a line: Induction of tubulin polymerization at 10 uM by DAPI fluorescence method relative to control. In short, it runs like this:
as §1

A further assay concerns A2780. Kind of assay: Cytotoxicity against human A2780 cells. The format is functional, cell-based.
Assay [4] in a line: Induction of tubulin polymerization by DAPI fluorescence method. The note with it: read-out: I50. A digest of the protocol: as §1

As for `COc1cccc(C(=O)O[C@H]2C[C@H]3OC[C@@]3(OC(C)=O)[C@H]3[C@H](OC(=O)c4ccccc4)[C@]4(O)C[C@H](OC(=O)[C@H](O)[C@@H](NC(=O)c5ccccc5)c5ccccc5)C(C)=C([C@@H](OC(=O)c5ccccc5)C(=O)[C@]23C)C4(C)C)c1`, the values for the Activity in assay [1], in assay [2] and in assay [3] were 22%, 52% and 78%, respectively.
Consider `CC(=O)O[C@@]12CO[C@@H]1C[C@H](OC(=O)CN1CCC(N3CCCC3)CC1)[C@@]1(C)C(=O)[C@H](O)C3=C(C)[C@@H](OC(=O)[C@H](O)[C@@H](NC(=O)c4ccccc4)c4ccccc4)C[C@@](O)([C@@H](OC(=O)c4ccccc4)[C@H]21)C3(C)C`, for which the IC50 in the assay on A2780 worked out at 0.96 µg/mL (≈ 0.954 µM); in assay [4] it was 0.85 µM.
For `CC(=O)O[C@@]12CO[C@@H]1C[C@H](OC(=O)C1CC1)[C@@]1(C)C(=O)[C@H](OC(=O)OCc3ccccc3)C3=C(C)[C@@H](OC(=O)[C@H](O)[C@@H](NC(=O)c4ccccc4)c4ccccc4)C[C@@](O)([C@@H](OC(=O)c4ccccc4)[C@H]21)C3(C)C`, the results for the Activity in assay [1], in assay [2] and in assay [3] were 10%, 26% and 53%, respectively.
As for `CCC(=O)O[C@H]1C(=O)[C@]2(C)[C@@H](OC(=O)C=C(C)C)C[C@H]3OC[C@@]3(OC(C)=O)[C@H]2[C@H](OC(=O)c2ccccc2)[C@]2(O)C[C@H](OC(=O)[C@H](O)[C@@H](NC(=O)c3ccccc3)c3ccccc3)C(C)=C1C2(C)C`, the Activity in assay [1] is 20%; in assay [2], 51%; in assay [3], 120%.
The like results for `CC(=O)O[C@@]12CO[C@@H]1C[C@H](OC(=O)C=C(C)C)[C@@]1(C)C(=O)[C@H](OC(=O)OCc3ccccc3)C3=C(C)[C@@H](OC(=O)[C@H](O)[C@@H](NC(=O)c4ccccc4)c4ccccc4)C[C@@](O)([C@@H](OC(=O)c4ccccc4)[C@H]21)C3(C)C` were, in that order, 10%, 39% and 43%.
For `C/C=C/C(=O)O[C@H]1C(=O)[C@]2(C)[C@@H](OC(=O)C3CC3)C[C@H]3OC[C@@]3(OC(C)=O)[C@H]2[C@H](OC(=O)c2ccccc2)[C@]2(O)C[C@H](OC(=O)[C@H](O)[C@@H](NC(=O)c3ccccc3)c3ccccc3)C(C)=C1C2(C)C`, in that order: 27%, 41% and 109%.
For `CCC(=O)O[C@H]1C(=O)[C@]2(C)[C@@H](OC(C)=O)C[C@H]3OC[C@@]3(OC(C)=O)[C@H]2[C@H](OC(=O)c2ccccc2)[C@]2(O)C[C@H](OC(=O)[C@H](O)[C@@H](NC(=O)c3ccccc3)c3ccccc3)C(C)=C1C2(C)C`, in that order: 5%, 44% and 111%.
As for `CCCC(=O)O[C@H]1C[C@H]2OC[C@@]2(OC(C)=O)[C@H]2[C@H](OC(=O)c3ccccc3)[C@]3(O)C[C@H](OC(=O)[C@H](O)[C@@H](NC(=O)c4ccccc4)c4ccccc4)C(C)=C([C@@H](OC(=O)CC)C(=O)[C@]12C)C3(C)C`, the figures for the Activity in assay [1], in assay [2] and in assay [3] were 4%, 52% and 123%, respectively.
Consider `CC(=O)O[C@@]12CO[C@@H]1C[C@H](OC(=O)CN1CCNCC1)[C@@]1(C)C(=O)[C@H](O)C3=C(C)[C@@H](OC(=O)[C@H](O)[C@@H](NC(=O)c4ccccc4)c4ccccc4)C[C@@](O)([C@@H](OC(=O)c4ccccc4)[C@H]21)C3(C)C`, for which the IC50 with A2780 turned out to be 0.86 µg/mL (≈ 0.917 µM).
With `CC(=O)O[C@@]12CO[C@@H]1C[C@H](OC(=O)CCl)[C@@]1(C)C(=O)[C@H](OC(=O)OCc3ccccc3)C3=C(C)[C@@H](OC(=O)[C@H](O)[C@@H](NC(=O)c4ccccc4)c4ccccc4)C[C@@](O)([C@@H](OC(=O)c4ccccc4)[C@H]21)C3(C)C`, the Activity turned out to be 0% in assay [1], 20% in assay [2] and 48% in assay [3].
For `CCCCC(=O)O[C@H]1C[C@H]2OC[C@@]2(OC(C)=O)[C@H]2[C@H](OC(=O)c3ccccc3)[C@]3(O)C[C@H](OC(=O)[C@H](O)[C@@H](NC(=O)c4ccccc4)c4ccccc4)C(C)=C([C@@H](OC(=O)CC)C(=O)[C@]12C)C3(C)C`, in that order: 10%, 51% and 102%.
For `C/C=C/C(=O)O[C@H]1C(=O)[C@]2(C)[C@@H](OC(=O)CCl)C[C@H]3OC[C@@]3(OC(C)=O)[C@H]2[C@H](OC(=O)c2ccccc2)[C@]2(O)C[C@H](OC(=O)[C@H](O)[C@@H](NC(=O)c3ccccc3)c3ccccc3)C(C)=C1C2(C)C`, in that order: 29%, 66% and 116%.
For `CCC(=O)O[C@H]1C(=O)[C@]2(C)[C@@H](OC(=O)CC)C[C@H]3OC[C@@]3(OC(C)=O)[C@H]2[C@H](OC(=O)c2ccccc2)[C@]2(O)C[C@H](OC(=O)[C@H](O)[C@@H](NC(=O)c3ccccc3)c3ccccc3)C(C)=C1C2(C)C`, in that order: 5%, 37% and 111%.
In the case of `CC(=O)O[C@@]12CO[C@@H]1C[C@H](O)[C@@]1(C)C(=O)[C@H](OC(=O)c3ccccc3)C3=C(C)[C@@H](OC(=O)[C@H](O)[C@@H](NC(=O)c4ccccc4)c4ccccc4)C[C@@](O)([C@@H](OC(=O)c4ccccc4)[C@H]21)C3(C)C`, the Activity in assay [1] turned out to be 46%; in assay [2], 78%; in assay [3] it was 113%.
The like results for `CCC(=O)O[C@H]1C(=O)[C@]2(C)[C@@H](OC(=O)CCl)C[C@H]3OC[C@@]3(OC(C)=O)[C@H]2[C@H](OC(=O)c2ccccc2)[C@]2(O)C[C@H](OC(=O)[C@H](O)[C@@H](NC(=O)c3ccccc3)c3ccccc3)C(C)=C1C2(C)C` were, in that order, 20%, 72% and 114%.
For `CC(=O)O[C@@]12CO[C@@H]1C[C@H](O)[C@@]1(C)C(=O)[C@H](OC(=O)OCc3ccccc3)C3=C(C)[C@@H](OC(=O)[C@H](O)[C@@H](NC(=O)c4ccccc4)c4ccccc4)C[C@@](O)([C@@H](OC(=O)c4ccccc4)[C@H]21)C3(C)C`, in that order: 34%, 83% and 115%.
For the molecule `CCC(=O)O[C@H]1C(=O)[C@]2(C)[C@@H](OC(=O)c3ccccc3)C[C@H]3OC[C@@]3(OC(C)=O)[C@H]2[C@H](OC(=O)c2ccccc2)[C@]2(O)C[C@H](OC(=O)[C@H](O)[C@@H](NC(=O)c3ccccc3)c3ccccc3)C(C)=C1C2(C)C`, the values for the Activity in assay [1], in assay [2] and in assay [3] were 0%, 33% and 97%, respectively.
For `CC(=O)O[C@@]12CO[C@@H]1C[C@H](OC(=O)C1CC1)[C@@]1(C)C(=O)[C@H](OC(=O)c3ccccc3)C3=C(C)[C@@H](OC(=O)[C@H](O)[C@@H](NC(=O)c4ccccc4)c4ccccc4)C[C@@](O)([C@@H](OC(=O)c4ccccc4)[C@H]21)C3(C)C`, in that order: 30%, 61% and 91%.
Regarding `CC(=O)O[C@@]12CO[C@@H]1C[C@H](OC(=O)c1ccccc1)[C@@]1(C)C(=O)[C@H](OC(=O)OCc3ccccc3)C3=C(C)[C@@H](OC(=O)[C@H](O)[C@@H](NC(=O)c4ccccc4)c4ccccc4)C[C@@](O)([C@@H](OC(=O)c4ccccc4)[C@H]21)C3(C)C`, the Activity in assay [1] is 10%; in assay [2], 32%; in assay [3], 33%.
For `CCC(=O)O[C@H]1C(=O)[C@@]2(C)[C@H]([C@H](OC(=O)c3ccccc3)[C@]3(O)C[C@H](OC(=O)[C@H](O)[C@@H](NC(=O)c4ccccc4)c4ccccc4)C(C)=C1C3(C)C)[C@]1(OC(C)=O)CO[C@@H]1C[C@@H]2O`, in that order: 13%, 54% and 114%.
The like results for `CCC(=O)O[C@H]1C[C@H]2OC[C@@]2(OC(C)=O)[C@H]2[C@H](OC(=O)c3ccccc3)[C@]3(O)C[C@H](OC(=O)[C@H](O)[C@@H](NC(=O)c4ccccc4)c4ccccc4)C(C)=C([C@@H](OC(=O)OCc4ccccc4)C(=O)[C@]12C)C3(C)C` were, in that order, 0%, 3% and 24%.
Consider `CC(=O)O[C@@]12CO[C@@H]1C[C@H](OC(=O)CN1Cc3ccccc3C1)[C@@]1(C)C(=O)[C@H](O)C3=C(C)[C@@H](OC(=O)[C@H](O)[C@@H](NC(=O)c4ccccc4)c4ccccc4)C[C@@](O)([C@@H](OC(=O)c4ccccc4)[C@H]21)C3(C)C`, for which the IC50 in assay [4] amounted to 2.04 µM.
Turning to `C/C=C/C(=O)O[C@H]1C(=O)[C@]2(C)[C@@H](OC(=O)c3ccccc3)C[C@H]3OC[C@@]3(OC(C)=O)[C@H]2[C@H](OC(=O)c2ccccc2)[C@]2(O)C[C@H](OC(=O)[C@H](O)[C@@H](NC(=O)c3ccccc3)c3ccccc3)C(C)=C1C2(C)C`, the Activity worked out at 33% in assay [1], 66% in assay [2] and 81% in assay [3].
With `CCC(=O)O[C@H]1C(=O)[C@]2(C)[C@@H](OC(=O)C3CC3)C[C@H]3OC[C@@]3(OC(C)=O)[C@H]2[C@H](OC(=O)c2ccccc2)[C@]2(O)C[C@H](OC(=O)[C@H](O)[C@@H](NC(=O)c3ccccc3)c3ccccc3)C(C)=C1C2(C)C`, the figures for the Activity in assay [1], in assay [2] and in assay [3] were 6%, 62% and 113%, respectively.
For `CC(=O)O[C@@]12CO[C@@H]1C[C@H](OC(=O)CCl)[C@@]1(C)C(=O)[C@H](OC(=O)c3ccccc3)C3=C(C)[C@@H](OC(=O)[C@H](O)[C@@H](NC(=O)c4ccccc4)c4ccccc4)C[C@@](O)([C@@H](OC(=O)c4ccccc4)[C@H]21)C3(C)C`, in that order: 29%, 56% and 92%.
For the molecule `C/C=C/C(=O)O[C@H]1C(=O)[C@@]2(C)[C@H]([C@H](OC(=O)c3ccccc3)[C@]3(O)C[C@H](OC(=O)[C@H](O)[C@@H](NC(=O)c4ccccc4)c4ccccc4)C(C)=C1C3(C)C)[C@]1(OC(C)=O)CO[C@@H]1C[C@@H]2O`, the values for the Activity in assay [1], in assay [2] and in assay [3] were 26%, 80% and 117%, respectively.
